According to ChEMBL document CHEMBL1154588, “Evaluation of triazolamers as active site inhibitors of HIV-1 protease” (Bioorg Med Chem Lett, 2009):
pIC50, pKi: −log10 of the molar value.

What follows are molecules tested against Protease (Human immunodeficiency virus 1, UniProt Q9YQ12) (assay: Inhibition of HIV1 protease by FRET-based assay).
Procedure, shortened: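 HIV-1 protease activity was read out by a FRET-based protease assay, following a previously described method. Triazolamer solutions were made up in 10% DMSO in aqueous buffer for the assay.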

Protease, sequence (Q9YQ12 whole entry): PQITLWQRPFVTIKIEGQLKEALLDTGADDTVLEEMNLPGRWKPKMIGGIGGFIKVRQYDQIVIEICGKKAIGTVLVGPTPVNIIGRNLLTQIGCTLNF

| SMILES | pIC50 | pKi |
| --- | --- | --- |
| C[C@H](c1ccccc1)n1cc([C@H](Cc2ccccc2)n2cc([C@H](Cc3ccccc3)n3cc([C@@H](N)Cc4ccccc4)nn3)nn2)nn1 | 4.11 | – |
| NCCNC(=O)[C@H](Cc1ccccc1)n1cc([C@H](Cc2ccccc2)n2cc([C@H](Cc3ccccc3)n3cc([C@H](Cc4ccccc4)n4cc([C@@H](N)Cc5ccccc5)nn4)nn3)nn2)nn1 | 4.60 | 4.60 |
| CC(C)[C@H](N)c1cn([C@H](c2cn([C@@H](Cc3ccccc3)c3cn([C@H](c4cn([C@H](C)c5ccccc5)nn4)C(C)C)nn3)nn2)C(C)C)nn1 | 3.88 | – |
| CC(C)[C@@H](c1cn([C@@H](Cc2ccccc2)c2cn([C@@H](Cc3ccccc3)c3cn([C@H](c4cn([C@H](C)c5ccccc5)nn4)C(C)C)nn3)nn2)nn1)n1cc(CCc2ccccc2)nn1 | 4.00 | – |
| CNC(=O)[C@H](Cc1ccccc1)n1cc([C@H](Cc2ccccc2)n2cc([C@H](Cc3ccccc3)n3cc([C@H](Cc4ccccc4)n4cc([C@@H](N)Cc5ccccc5)nn4)nn3)nn2)nn1 | 4.14 | – |
| C[C@H](c1ccccc1)n1cc([C@H](Cc2ccccc2)n2cc([C@H](Cc3ccccc3)n3cc([C@H](Cc4ccccc4)n4cc([C@@H](N)Cc5ccccc5)nn4)nn3)nn2)nn1 | 4.54 | 4.60 |

Other lines, results leading:

| pIC50 | pKi | SMILES |
| --- | --- | --- |
| 3.89 | – | CC(C)[C@H](N)c1cn([C@@H](Cc2ccccc2)c2cn([C@@H](Cc3ccccc3)c3cn([C@H](C)c4ccccc4)nn3)nn2)nn1 |
| < 3.30 | 3.30 | CNC(=O)[C@H](C(C)C)n1cc([C@H](Cc2ccccc2)n2cc([C@H](Cc3ccccc3)n3cc([C@@H](N)C(C)C)nn3)nn2)nn1 |
| < 3.30 | 3.30 | CNC(=O)[C@H](C(C)C)n1cc([C@H](Cc2ccccc2)n2cc([C@H](Cc3ccccc3)n3cc([C@H](C)N)nn3)nn2)nn1 |
| 4.22 | – | CC(C)[C@H](N)c1cn([C@@H](Cc2ccccc2)c2cn([C@@H](Cc3ccccc3)c3cn([C@H](c4cn([C@H](C)c5ccccc5)nn4)C(C)C)nn3)nn2)nn1 |
